Test results as given in ChEMBL document CHEMBL1136859, “Synthesis and antimicrobial evaluation of some new substituted purine derivatives” (2009).
Values after ≈ are worked out from the molar mass of the structure shown.

Assays:
Assay type in all cases: functional
Staphylococcus aureus [1] = assay: Antibacterial activity against Staphylococcus aureus ATCC 25923 after 18 to 24 hrs by tube dilution method
How it was run: (§1)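 Two-fold broth tube dilution in Mueller–Hinton broth. Strains kept on Mueller–Hinton agar for 24 h at 37 °C. Colonies suspended in sterile water and adjusted to 0.5 McFarland, giving a final inoculum of about 10⁵ CFU/mL. Compounds dissolved in 12.5% DMSO at 200 µg/mL and serially diluted to 0.19 µg/mL. Incubated 18–24 h at 37 °C. MIC taken as the last tube with no growth.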

Staphylococcus aureus [2] = assay: Antibacterial activity against methicillin-resistant Staphylococcus aureus […] after 18 to 24 hrs by tube dilution method; how it was run: as §1
Staphylococcus aureus [3] = assay: Antibacterial activity against methicillin-resistant Staphylococcus aureus isolate after 18 to 24 hrs by tube dilution method; how it was run: as §1
Escherichia coli = assay: Antibacterial activity against Escherichia coli 25922 after 18 to 24 hrs by tube dilution method; settings: ATCC25922
How it was run: (§2)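 Tube dilution broth MIC in Mueller–Hinton broth. Strains were maintained on Mueller–Hinton agar for 24 h at 37 °C. Colonies were suspended in sterile water, adjusted to 0.5 McFarland, and added to give about 10⁵ CFU/mL final. Compounds were dissolved in 12.5% DMSO and serially diluted two-fold. Tubes were incubated 18–24 h at 37 °C. MIC was taken as the last tube with no growth.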

Bacillus subtilis = assay: Antibacterial activity against Bacillus subtilis 6633 after 18 to 24 hrs by tube dilution method; how it was run: as §2
Candida albicans = assay: microbe, parasite or virus in culture

SMILES | MIC (Staphylococcus aureus [1]) [µg/mL] | MIC (Staphylococcus aureus [2]) [µg/mL] | MIC (Staphylococcus aureus [3]) [µg/mL] | MIC (Escherichia coli) [µg/mL] | MIC (Bacillus subtilis) [µg/mL] | MIC (Candida albicans) [µg/mL]
Fc1ccc(CNc2ncnc3c2ncn3C2CCCC2)c(F)c1 | 50 (≈ 152 µM) | 50 (≈ 152 µM) | 50 (≈ 152 µM) | 50 (≈ 152 µM) | 50 (≈ 152 µM) | 25 (≈ 75.9 µM)
CC1CCN(c2ncnc3c2ncn3C2CCCC2)CC1 | 50 (≈ 175 µM) | 50 (≈ 175 µM) | 50 (≈ 175 µM) | 50 (≈ 175 µM) | 50 (≈ 175 µM) | 12.5 (≈ 43.8 µM)
c1ccc(NCCNc2ncnc3[nH]cnc23)cc1 | 50 (≈ 197 µM) | 50 (≈ 197 µM) | 50 (≈ 197 µM) | 25 (≈ 98.3 µM) | 50 (≈ 197 µM) | 3.12 (≈ 12.3 µM)
CCn1c(NCC(C)C)nc2c(N)ncnc21 | 50 (≈ 213 µM) | 50 (≈ 213 µM) | 50 (≈ 213 µM) | 50 (≈ 213 µM) | 50 (≈ 213 µM) | 25 (≈ 107 µM)
CCNc1nc2c(N)ncnc2n1C1CCCC1 | 25 (≈ 101 µM) | 50 (≈ 203 µM) | 50 (≈ 203 µM) | 50 (≈ 203 µM) | 50 (≈ 203 µM) | 6.25 (≈ 25.4 µM)
C1=CC(CCNc2ncnc3c2ncn3C2CCCC2)CCC1 (configuration not stated) | 12.5 (≈ 40.1 µM) | 25 (≈ 80.3 µM) | 25 (≈ 80.3 µM) | 25 (≈ 80.3 µM) | 50 (≈ 161 µM) | 12.5 (≈ 40.1 µM)
C1=CC(CCNc2ncnc3[nH]cnc23)CCC1 (configuration not stated) | 50 (≈ 205 µM) | 50 (≈ 205 µM) | 50 (≈ 205 µM) | 25 (≈ 103 µM) | 25 (≈ 103 µM) | 6.25 (≈ 25.7 µM)
Clc1ccc(CNc2ncnc3c2ncn3C2CCCC2)cc1 | 12.5 (≈ 38.1 µM) | 6.25 (≈ 19.1 µM) | 6.25 (≈ 19.1 µM) | 50 (≈ 153 µM) | 25 (≈ 76.3 µM) | 12.5 (≈ 38.1 µM)
Clc1ccc(COC(Cn2ccnc2)c2ccc(Cl)cc2Cl)c(Cl)c1 (configuration not stated) [MICONAZOLE] | – | – | – | – | – | 3.12 (≈ 7.5 µM)
CCn1c(NC2CCCC2)nc2c(N)ncnc21 | 50 (≈ 203 µM) | 50 (≈ 203 µM) | 50 (≈ 203 µM) | 50 (≈ 203 µM) | 25 (≈ 101 µM) | 12.5 (≈ 50.7 µM)
CC(C)NCCNc1ncnc2c1ncn2Cc1ccc(F)cc1 | 50 (≈ 152 µM) | 50 (≈ 152 µM) | 50 (≈ 152 µM) | 50 (≈ 152 µM) | 50 (≈ 152 µM) | 25 (≈ 76.1 µM)
COc1ccc(CNc2ncnc3c2ncn3C2CCCC2)c(OC)c1 | 50 (≈ 141 µM) | 50 (≈ 141 µM) | 50 (≈ 141 µM) | 25 (≈ 70.7 µM) | 25 (≈ 70.7 µM) | 12.5 (≈ 35.4 µM)
CN1CCN(Nc2ncnc3[nH]cnc23)CC1 | 50 (≈ 214 µM) | 50 (≈ 214 µM) | 50 (≈ 214 µM) | 25 (≈ 107 µM) | 25 (≈ 107 µM) | 12.5 (≈ 53.6 µM)
Clc1ccc(CNc2ncnc3c2ncn3C2CCCC2)c(Cl)c1 | 12.5 (≈ 34.5 µM) | 25 (≈ 69 µM) | 50 (≈ 138 µM) | 50 (≈ 138 µM) | 25 (≈ 69 µM) | 6.25 (≈ 17.3 µM)
Nc1ncnc2c1ncn2C1CCCC1 | 50 (≈ 246 µM) | 50 (≈ 246 µM) | 50 (≈ 246 µM) | 50 (≈ 246 µM) | 25 (≈ 123 µM) | 12.5 (≈ 61.5 µM)
CC1(C)S[C@@H]2[C@H](NC(=O)[C@H](N)c3ccccc3)C(=O)N2[C@H]1C(=O)O [AMPICILLIN] | 0.78 (≈ 2.23 µM) | 50 (≈ 143 µM) | 50 (≈ 143 µM) | 50 (≈ 143 µM) | 50 (≈ 143 µM) | –
CC1(C)S[C@@H]2[C@H](NC(=O)[C@H](N)c3ccccc3)C(=O)N2[C@H]1C(=O)OCOC(=O)[C@@H]1N2C(=O)C[C@H]2S(=O)(=O)C1(C)C [SULTAMICILLIN] | 1.56 (≈ 2.62 µM) | 25 (≈ 42 µM) | 25 (≈ 42 µM) | 25 (≈ 42 µM) | 0.78 (≈ 1.31 µM) | –
CCN(CC)CCNc1ncnc2c1ncn2C1CCCC1 | 50 (≈ 165 µM) | 50 (≈ 165 µM) | 50 (≈ 165 µM) | 50 (≈ 165 µM) | 25 (≈ 82.7 µM) | 50 (≈ 165 µM)
CCN(CC)CCNc1ncnc2c1ncn2Cc1ccc(F)cc1 | 50 (≈ 146 µM) | 50 (≈ 146 µM) | 50 (≈ 146 µM) | 50 (≈ 146 µM) | 25 (≈ 73 µM) | 25 (≈ 73 µM)
CC1CCN(c2ncnc3[nH]cnc23)CC1 | 25 (≈ 115 µM) | 50 (≈ 230 µM) | 50 (≈ 230 µM) | 50 (≈ 230 µM) | 25 (≈ 115 µM) | 25 (≈ 115 µM)
COc1ccc(CNc2ncnc3c2ncn3C2CCCC2)cc1 | 25 (≈ 77.3 µM) | 50 (≈ 155 µM) | 25 (≈ 77.3 µM) | 50 (≈ 155 µM) | 50 (≈ 155 µM) | 12.5 (≈ 38.7 µM)
O=C(O)c1cn(C2CC2)c2cc(N3CCNCC3)c(F)cc2c1=O [CIPROFLOXACIN] | 0.78 (≈ 2.35 µM) | – | 12.5 (≈ 37.7 µM) | – | 0.19 (≈ 0.573 µM) | –
Clc1ccc(CO/N=C(\Cn2ccnc2)c2ccc(Cl)cc2Cl)c(Cl)c1 [OXICONAZOLE] | – | – | – | – | – | 6.25 (≈ 14.6 µM)
c1ccc(NCCNc2ncnc3c2ncn3C2CCCC2)cc1 | 50 (≈ 155 µM) | 50 (≈ 155 µM) | 50 (≈ 155 µM) | 50 (≈ 155 µM) | 25 (≈ 77.5 µM) | 12.5 (≈ 38.8 µM)
CN1CCN(Nc2ncnc3c2ncn3C2CCCC2)CC1 | 50 (≈ 166 µM) | 50 (≈ 166 µM) | 50 (≈ 166 µM) | 50 (≈ 166 µM) | 25 (≈ 82.9 µM) | 25 (≈ 82.9 µM)
CC(C)NCCNc1ncnc2c1ncn2C1CCCC1.Cl | 25 | 50 | 50 | 50 | 25 | 25
Fc1ccc(CNc2ncnc3c2ncn3C2CCCC2)cc1 | 25 (≈ 80.3 µM) | 25 (≈ 80.3 µM) | 25 (≈ 80.3 µM) | 50 (≈ 161 µM) | 25 (≈ 80.3 µM) | 3.12 (≈ 10 µM)
